Active and inactive are the calls of the source. The calls are words filed in the database; no cut-off is given here.
Key:
Mus musculus [1] = assay: Antiinflammatory activity in FVB mouse peritonitis model assessed as reduction in zymosan-induced polymorphonuclear leukocytes infiltration at 10 ng, iv after 4 hrs; format: functional; design: scale not given: the % may be the effect or the level left
Outline: (§1)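 Male FVB mice, 6–8 weeks, isoflurane-anesthetized; compounds as carboxymethyl esters given iv by tail vein in 100 μl saline (0.05–50 μgkg–1 range), then zymosan A 1 mg/ml ip. Peritoneal lavage at 4 h; cells counted after trypan blue, differentials by Wright-Giemsa cytospin; reduction versus saline vehicle plus zymosan; mean ± S.E., n = 3.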

Mus musculus [2] = assay: Antiinflammatory activity in FVB mouse peritonitis model assessed as reduction in zymosan-induced polymorphonuclear leukocyte infiltration at 1 ng, iv after 4 hrs; format: functional, organism-based; outline: as §1
[3] = Antiinflammatory activity in human polymorphonuclear leukocytes assessed as inhibition of n-formylmethionylleucylphenylalanine-stimulated transendothelial migration at 1 uM after 15 mins; format: functional; design: scale not given: the % may be the effect or the level left
Outline: (§2)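 Human PMNs from venous blood (Histopaque 1077/1119 double gradient, NH4Cl lysis, >90% pure) in HBSS pH 7.4, preincubated 15 min at room temperature with 0–1000 nm compound; 10^6 cells added atop HMEC-1 monolayers on Transwell inserts; 100 nm fMLP lower chamber; migration 30 min, 37 °C, quantified by MPO; expressed as % reduction versus untreated PMNs.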

Mus musculus [4] = assay: Antiinflammatory activity in FVB mouse peritonitis model assessed as reduction in zymosan-induced polymorphonuclear leukocyte infiltration at 100 ng, iv after 4 hrs; format: functional; design: scale not given: the % may be the effect or the level left; outline: as §1
[5] = Antiinflammatory activity in human polymorphonuclear leukocytes assessed as inhibition of n-formylmethionylleucylphenylalanine-stimulated transendothelial migration after 15 mins; conditions: 0.25 h
Mus musculus [6] = assay: Antiinflammatory activity in FVB mouse peritonitis model assessed as reduction in zymosan-induced total leukocyte infiltration at 10 ng, iv after 4 hrs; format: functional; design: scale not given: the % may be the effect or the level left; outline: as §1
Mus musculus [7] = assay: Antiinflammatory activity in iv dosed FVB mouse peritonitis model assessed as reduction in zymosan-induced polymorphonuclear leukocyte infiltration at after 4 hrs; format: functional, organism-based
[8] = Antiinflammatory activity in human polymorphonuclear leukocytes assessed as inhibition of n-formylmethionylleucylphenylalanine-stimulated transendothelial migration at 10 nM after 15 mins; format: functional; design: scale not given: the % may be the effect or the level left; outline: as §2

EC50 [5] [nM] | SMILES | Activity (Mus musculus [1]) | Activity (Mus musculus [2]) | Activity [3] [%] | Activity (Mus musculus [4]) [%] | Activity (Mus musculus [6]) [%] | Activity (Mus musculus [7]) | Activity [8] [%]
 | CC/C=C\C[C@@H](O)/C=C/C=C\C=C\C=C\C(=O)[C@@H](O)C/C=C\CCC(=O)O | 41% |  |  |  |  |  | 
 | CC/C=C\CC(=O)/C=C/C=C\C=C\C=C\[C@@H](O)[C@@H](O)C/C=C\CCC(=O)O | inactive |  |  |  |  |  | 
30 | CC/C=C\C[C@@H](O)/C=C/C=C\C=C\C=C\[C@@H](O)[C@@H](O)C/C=C\CCC(=O)O |  | Active | 65 | 35 | 23 | Dose-dependent effect | 50
30 | CC/C=C\C[C@H](O)/C=C/C=C\C=C\C=C\[C@@H](O)[C@@H](O)C/C=C\CCC(=O)O |  | Active |  | 35 | 8 | Dose-dependent effect | 50
